Like-named read-outs stand apart in the source and are kept apart here.
Tests used:
Assay type in all cases: cell-based, human
[1] = test system: U-118 MG; test: MTT cell viability/proliferation assay, U-118 MG; conditions: read-out: U-118 MG IC50
Procedure, shortened: (§1)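 Human lines grown at 37 °C, 5% CO2 with 10% FBS: U-118 MG in DMEM; T98G and HaCaT in EMEM. Seeded 1 × 10⁴ cells/well, left 24 h, then exposed 48 h to test compound at 7.81–1000 μg mL⁻¹ (eight twofold steps). MTT added at 0.5 mg mL⁻¹ final for 2 h. Formazan dissolved in DMSO, read at 492 nm against 690 nm reference. IC50 is the mean of ≥3 independent experiments.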

[2] = test system: HaCaT; test: MTT cell viability/proliferation assay, HaCaT; conditions: read-out: HaCaT IC50
Procedure, shortened: as §1

[3] = test system: T98G; test: MTT cell viability/proliferation assay, T98G; conditions: read-out: T98G IC50
Procedure, shortened: as §1

[4] = test system: T98G cells; test: Colony formation; conditions: for clonogenic survival compared to control cells: 20 μM; for reduction of cancer cell clonogenic potential: 50 μM
Procedure, shortened: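 T98G cells seeded at 500 per well and allowed to adhere 24 h. Exposed to test compound at 2–100 μM in triplicate; after 24 h switched to compound-free medium, 7 days total. Colonies (≥50 cells) methanol-fixed, stained with 1% gentian violet and counted by light microscopy.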

[5] = MTT, 48 hours, glioblastoma multiforme cell line

CCOP(=O)(OCC)C(Cc1c(F)c(F)c(F)c(F)c1F)Nc1ccccc1 (stereo not shown) [Compound 1a, Diethyl (2-(perfluorophenyl)-1-(phenylamino)ethyl)phosphonate]
IC50 ([1]; Homo sapiens, U-118-MG, 48 h): 60.7 ± 8.9 µM
IC50 ([2]; Homo sapiens, HaCaT, 48 h): 56.8 ± 7.4 µM
IC50 ([3]; Homo sapiens, T98G, 48 h): 40.4 ± 6.2 µM

CCOP(=O)(OCC)C(Cc1c(F)c(F)c(Sc2cccc(OC)c2)c(F)c1F)Nc1ccccc1 (stereo not shown) [Compound 2e, Diethyl (1-(phenylamino)-2-(2,3,5,6-tetrafluoro-4-((3-methoxyphenyl)thio)phenyl)ethyl)phosphonate]
clonogenic survival compared to control cells [4]: 30%
reduction of cancer cell clonogenic potential [4]: 85%
IC50 ([1]; Homo sapiens, U-118-MG, 48 h): 21.4 ± 2.7 µM
IC50 ([2]; Homo sapiens, HaCaT, 48 h): 10.1 ± 2.2 µM
IC50 ([3]; Homo sapiens, T98G, 48 h): 20.4 ± 3.1 µM

CCOP(=O)(OCC)C(Cc1c(F)c(F)c(Sc2cccc(N)c2)c(F)c1F)Nc1ccccc1 (stereo not shown) [Compound 2f, Diethyl (2-(4-((3-aminophenyl)thio)-2,3,5,6-tetrafluorophenyl)-1-(phenylamino)ethyl)phosphonate]
clonogenic survival compared to control cells [4]: 10%
reduction of cancer cell clonogenic potential [4]: 98%
IC50 ([1]; Homo sapiens, U-118-MG, 48 h): 28.1 ± 3.6 µM
IC50 ([2]; Homo sapiens, HaCaT, 48 h): 18.2 ± 3.4 µM
IC50 ([3]; Homo sapiens, T98G, 48 h): 25.5 ± 1.9 µM

CCOP(=O)(OCC)C(Cc1c(F)c(F)c(SCC(NC(C)=O)C(=O)OC)c(F)c1F)Nc1ccccc1 (stereo not shown) [Compound 2j, Methyl 2-acetamido-3-((4-(2-(diethoxyphosphoryl)-2-(phenylamino)ethyl)-2,3,5,6-tetrafluorophenyl)thio)propanoate]
IC50 ([1]; Homo sapiens, U-118-MG, 48 h): > 100 µM
IC50 ([2]; Homo sapiens, HaCaT, 48 h): > 100 µM
IC50 ([3]; Homo sapiens, T98G, 48 h): 82.7 ± 15.7 µM

CCOP(=O)(OCC)C(Cc1c(F)c(F)c(Oc2ccc(Cl)cc2)c(F)c1F)Nc1ccccc1 (stereo not shown) [Compound 2r, Diethyl (2-(4-(4-chlorophenoxy)-2,3,5,6-tetrafluorophenyl)-1-(phenylamino)ethyl)phosphonate]
IC50 ([1]; Homo sapiens, U-118-MG, 48 h): 79.2 ± 6.4 µM
IC50 ([2]; Homo sapiens, HaCaT, 48 h): 48.4 ± 7.4 µM
IC50 ([3]; Homo sapiens, T98G, 48 h): 70.3 ± 8.3 µM

O=c1[nH]c(=O)n([C@H]2C[C@H](O)[C@@H](CO)O2)cc1F [Compound 5-FdU, 5-fluoro-2′-deoxyuridine, reference compound]
IC50 ([1]; Homo sapiens, U-118-MG, 48 h): 23.4 ± 1.6 µM
IC50 ([2]; Homo sapiens, HaCaT, 48 h): 4.42 ± 1.1 µM
IC50 ([3]; Homo sapiens, T98G, 48 h): 5.57 ± 0.9 µM

Diethyl (1-(phenylamino)-2-(2,3,5,6-tetrafluoro-4-(m-tolylthio)phenyl)ethyl)phosphonate [Compound 2b]
IC50 [1, 5]: 37.9 ± 2.5 µM
IC50 ([2]; MTT, 48 hours, referential healthy cells): 26.5 ± 4.7 µM
IC50 [3, 5]: 14.5 ± 3.3 µM

Source: publication PMC9069932 (RSC Advances, 2019)
